The source of these data is PubChem BioAssay AID588687 (Southern Research Specialized Biocontainment Screening …, 2011).

Active and inactive are the calls of the source.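 Rule for the calls: active = inhibition of 30% or more at any tested concentration; inactive = the rest.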

For this experiment, the system named is M18 aspartyl aminopeptidase (Plasmodium falciparum 3D7). The experiment is described as follows: P. falciparum M18 aminopeptidase activity inhibition – biochemical, QFRET fluorogenic substrate, counter-screen for PfM1 aminopeptidase inhibitor project, dose response (AID 588687). The settings on record: recombinant PfM18AAP, H-Glu-NHMec fluorogenic cleavage; series mostly up to 100 µM. In short, it runs like this:
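Assay system – recombinant P. falciparum PFM18AAP enzyme · Medium – pH 7.5 Tris-HCl plus 2 mM CoCl2 · Also added – 0.1 mM H-Glu-NHMec substrate · Schedule – enzyme reaction with compounds 90 min at room temperature · Measured by – fluorescence of released leaving group, excitation 370 nm, emission 460 nm · Read-out – % inhibition of enzyme activity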
(A counterscreen serves to expose hits that act by an unwanted route or on another target.)
As to `O=C(NCc1ccc2c(c1)OCO2)C1CCN(S(=O)(=O)c2ccc(-c3ccccc3)s2)CC1`, the result was inactive.
For `CC[C@H](C)[C@H](NC(=O)c1ccc(C(C)(C)C)cc1)C(=O)NCc1ccc(C(F)(F)F)cc1` the value was “inactive”; for `CC[C@H](C)[C@H](NS(=O)(=O)c1ccc(Br)s1)C(=O)NCc1ccc(C(F)(F)F)cc1`, “inactive”.
For `COc1ccc(-c2ccc(S(=O)(=O)N3CCC(C(=O)NCc4ccc5c(c4)OCO5)CC3)s2)cc1` the value was “inactive”; for `CC[C@H](C)[C@H](NS(=O)(=O)c1ccc(Br)s1)C(=O)NCc1ccc(F)cc1`, “inactive”.
Next, `CC(=O)Nc1cccc(-c2ccc(S(=O)(=O)N3CCC(C(=O)NCc4ccc5c(c4)OCO5)CC3)s2)c1`: “inactive”.
Consider `O=C(NCc1ccc2c(c1)OCO2)C1CCN(S(=O)(=O)c2ccc(-c3ccc(F)cc3)s2)CC1`, for which the result was inactive.
Next, `COc1cccc(-c2ccc(S(=O)(=O)N3CCC(C(=O)NCc4ccc5c(c4)OCO5)CC3)s2)c1`: “inactive”; `CC[C@H](C)[C@H](NC(=O)c1ccc([N+](=O)[O-])cc1)C(=O)NCc1ccccc1`: “inactive”; `O=C(NCc1ccc2c(c1)OCO2)C1CCN(S(=O)(=O)c2ccc(-c3cccc(F)c3)s2)CC1`: “inactive”.
As to `CC[C@H](C)[C@H](NC(=O)c1ccc([N+](=O)[O-])cc1)C(=O)NCc1ccc(F)cc1`, the outcome was inactive.
Regarding `CC[C@H](C)[C@H](NS(=O)(=O)c1cccs1)C(=O)NCc1ccc(F)cc1`, the outcome was inactive.
With `O=C(NCc1ccc2c(c1)OCO2)C1CCN(S(=O)(=O)c2ccc(-c3cncc4ccccc34)s2)CC1`, the result was inactive.
For `CC[C@H](C)[C@H](NC(=O)c1ccc([N+](=O)[O-])cc1)C(=O)NCc1ccc(C(F)(F)F)cc1` the value was “inactive”.
Take `CC[C@H](C)[C@H](NS(=O)(=O)c1ccc(Br)s1)C(=O)O`: the result was inactive.
As to `CC(C)(C)c1ccc(-c2ccc(S(=O)(=O)N3CCC(C(=O)NCc4ccc5c(c4)OCO5)CC3)s2)cc1`, the result was inactive.
For `CN(C)c1ccc(CNC(=O)C2CCN(S(=O)(=O)c3ccc(Br)s3)CC2)cc1` the value was “inactive”.
